Like-named read-outs stand apart in the source and are kept apart here.
Assays:
[1] = Plasma teriparatide acetate pharmacokinetics after subcutaneous injection; assay type: in vivo, human
Method in brief: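 Vials were reconstituted in saline at use. 28.2 μg was given sc into the abdomen; 56.5 μg sc into the upper arm, in Cohort 1 with saline at the other site. Plasma was drawn pre-dose and at 0.25–6 h post-dose on days 1 and 36, frozen, and assayed centrally by IRMA (LLOQ 21.46 pg/mL). Noncompartmental parameters; values below LLOQ set to zero for means; arithmetic mean ± SD.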

[2] = system: bone turnover markers (P1NP, OC, serum NTX, CTX, urine NTX); assay: Changes in trough values of bone turnover markers; assay type: in vivo, human; conditions: for GMRs (trough to baseline) of serum P1NP and serum OC: 6 weeks, then steady until day 43; for GMRs (trough to baseline) of serum NTX, serum CTX, and urine NTX: after the 6-week treatments
Method in brief: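 Healthy postmenopausal women received sc synthetic human PTH 1-34 or saline placebo for 6 weeks. Markers were sampled pre-dose on days 1, 8, 15, 22, 29 and 36 and on day 43. Serum P1NP and CTX were measured by ECLIA, OC by IRMA, serum and urine NTX by ELISA; CTX only on days 1, 8, 29 and 43. Samples were assayed centrally. GMR of log-transformed trough to baseline, with 95% CI, by ANOVA per group.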

[3] = system: healthy Japanese postmenopausal women; assay: Safety: incidence of adverse events; assay type: in vivo, human; conditions: 6 weeks, n = 20
Method in brief: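 Randomized, single-blind, saline placebo-controlled trial in healthy Japanese postmenopausal women, with sc dosing for 6 weeks. Adverse events came from self-report, interviews or other tests, with onset, severity, seriousness, outcome and drug relationship recorded. Coding used MedDRA v17.1 preferred terms. Vital signs, 12-lead ECG, haematology, blood biochemistry and urinalysis were also monitored.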

[4] = system: patients with osteoporosis; conditions: TOWER trial, once-weekly 56.5 μg, cited from earlier work
[5] = system: subjects in the safety assessment population; conditions: 24-month open-label once-weekly trial, cited from earlier work
[6] = system: subjects of phase 2b trial; conditions: cited from earlier work
[7] = subjects with severe renal impairment (eGFR 15.0–29.9 mL/min/1.73 m^2); cited from earlier work
[8] = Cohort 1 BIW: 28.2 μg twice weekly sc, intervals 3, 4 days
[9] = Cohort 1 QW: 56.5 μg once weekly sc
[10] = Cohort 2 BIW: 28.2 μg twice weekly sc, intervals 2, 5 days
[11] = Cohort 3 BIW: 28.2 μg twice weekly sc, intervals 1, 6 days

CC[C@H](C)[C@H](NC(=O)[C@H](CCC(=O)O)NC(=O)[C@H](CO)NC(=O)[C@@H](NC(=O)[C@@H](N)CO)C(C)C)C(=O)N[C@@H](CCC(N)=O)C(=O)N[C@@H](CC(C)C)C(=O)N[C@@H](CCSC)C(=O)N[C@@H](Cc1cnc[nH]1)C(=O)N[C@@H](CC(N)=O)C(=O)N[C@@H](CC(C)C)C(=O)NCC(=O)N[C@@H](CCCCN)C(=O)N[C@@H](Cc1cnc[nH]1)C(=O)N[C@@H](CC(C)C)C(=O)N[C@@H](CC(N)=O)C(=O)N[C@@H](CO)C(=O)N[C@@H](CCSC)C(=O)N[C@@H](CCC(=O)O)C(=O)N[C@@H](CCCN=C(N)N)C(=O)N[C@H](C(=O)N[C@@H](CCC(=O)O)C(=O)N[C@@H](Cc1c[nH]c2ccccc12)C(=O)N[C@@H](CC(C)C)C(=O)N[C@@H](CCCN=C(N)N)C(=O)N[C@@H](CCCCN)C(=O)N[C@@H](CCCCN)C(=O)N[C@@H](CC(C)C)C(=O)N[C@@H](CCC(N)=O)C(=O)N[C@@H](CC(=O)O)C(=O)N[C@H](C(=O)N[C@@H](Cc1cnc[nH]1)C(=O)N[C@@H](CC(N)=O)C(=O)N[C@@H](Cc1ccccc1)C(=O)O)C(C)C)C(C)C [teriparatide]
Tmax ([1]; human, plasma, sc, 28.2 ug): ≤ 1 h
half-life ([1]; human, plasma, sc, 28.2 ug): 44.3 ± 6.12 min
accumulation of teriparatide acetate in plasma ([1]; multiple dosing of once-weekly 56.5 μg, 6 weeks): no accumulation
AUCinf and Cmax relative to the once-weekly 56.5-μg group ([1]; twice-weekly 28.2-μg groups): approximately half
accumulation in the plasma ([1]; twice-weekly 28.2-μg injection treatment, regardless of dosing intervals, 6 weeks): not observed
GMRs (trough to baseline) of serum P1NP and serum OC ([2]; all 3 twice-weekly 28.2-μg groups): similarly increased to day 29 or day 36
GMRs (trough to baseline) of serum NTX, serum CTX, and urine NTX ([2]; all twice-weekly 28.2-μg groups): did not increase
GMRs (trough to baseline) of serum P1NP and serum OC ([2]; once-weekly 56.5-μg group): similarly increased to day 29 or day 36
GMRs (trough to baseline) of serum NTX, serum CTX, and urine NTX ([2]; once-weekly 56.5-μg group): did not increase
Abdominal pain [3, 8]: 0 (0.0) number of subjects (%)
Adverse events, Total [3, 8]: 12 (60.0) number of subjects (%)
Alanine aminotransferase increased [3, 8]: 0 (0.0) number of subjects (%)
Arthralgia [3, 8]: 0 (0.0) number of subjects (%)
Aspartate aminotransferase increased [3, 8]: 0 (0.0) number of subjects (%)
Blood pressure decreased [3, 8]: 0 (0.0) number of subjects (%)
Chest discomfort [3, 8]: 0 (0.0) number of subjects (%)
Constipation [3, 8]: 0 (0.0) number of subjects (%)
Dizziness [3, 8]: 1 (5.0) number of subjects (%)
Dyspepsia [3, 8]: 1 (5.0) number of subjects (%)
Feeling abnormal [3, 8]: 0 (0.0) number of subjects (%)
Fractured coccyx [3, 8]: 1 (5.0) number of subjects (%)
Gamma-glutamyltransferase increased [3, 8]: 0 (0.0) number of subjects (%)
Headache [3, 8]: 5 (25.0) number of subjects (%)
Injection site erythema [3, 8]: 2 (10.0) number of subjects (%)
Malaise [3, 8]: 2 (10.0) number of subjects (%)
Nasopharyngitis [3, 8]: 0 (0.0) number of subjects (%)
Nausea [3, 8]: 9 (45.0) number of subjects (%)
Pruritus [3, 8]: 0 (0.0) number of subjects (%)
Rash [3, 8]: 0 (0.0) number of subjects (%)
Somnolence [3, 8]: 0 (0.0) number of subjects (%)
Vomiting [3, 8]: 4 (20.0) number of subjects (%)
Abdominal pain [3, 9]: 0 (0.0) number of subjects (%)
Adverse events, Total [3, 9]: 18 (90.0) number of subjects (%)
Alanine aminotransferase increased [3, 9]: 2 (10.0) number of subjects (%)
Arthralgia [3, 9]: 1 (5.0) number of subjects (%)
Aspartate aminotransferase increased [3, 9]: 1 (5.0) number of subjects (%)
Blood pressure decreased [3, 9]: 1 (5.0) number of subjects (%)
Chest discomfort [3, 9]: 0 (0.0) number of subjects (%)
Constipation [3, 9]: 1 (5.0) number of subjects (%)
Dizziness [3, 9]: 3 (15.0) number of subjects (%)
Dyspepsia [3, 9]: 0 (0.0) number of subjects (%)
Feeling abnormal [3, 9]: 0 (0.0) number of subjects (%)
Fractured coccyx [3, 9]: 0 (0.0) number of subjects (%)
Gamma-glutamyltransferase increased [3, 9]: 1 (5.0) number of subjects (%)
Headache [3, 9]: 15 (75.0) number of subjects (%)
Injection site erythema [3, 9]: 2 (10.0) number of subjects (%)
Malaise [3, 9]: 4 (20.0) number of subjects (%)
Nasopharyngitis [3, 9]: 0 (0.0) number of subjects (%)
Nausea [3, 9]: 18 (90.0) number of subjects (%)
Pruritus [3, 9]: 0 (0.0) number of subjects (%)
Rash [3, 9]: 0 (0.0) number of subjects (%)
Somnolence [3, 9]: 1 (5.0) number of subjects (%)
Vomiting [3, 9]: 14 (70.0) number of subjects (%)
Abdominal pain [3, 10]: 1 (5.0) number of subjects (%)
Adverse events, Total [3, 10]: 12 (60.0) number of subjects (%)
Alanine aminotransferase increased [3, 10]: 0 (0.0) number of subjects (%)
Arthralgia [3, 10]: 0 (0.0) number of subjects (%)
Aspartate aminotransferase increased [3, 10]: 0 (0.0) number of subjects (%)
Blood pressure decreased [3, 10]: 0 (0.0) number of subjects (%)
Chest discomfort [3, 10]: 1 (5.0) number of subjects (%)
Constipation [3, 10]: 0 (0.0) number of subjects (%)
Dizziness [3, 10]: 0 (0.0) number of subjects (%)
Dyspepsia [3, 10]: 0 (0.0) number of subjects (%)
Feeling abnormal [3, 10]: 1 (5.0) number of subjects (%)
Fractured coccyx [3, 10]: 0 (0.0) number of subjects (%)
Gamma-glutamyltransferase increased [3, 10]: 0 (0.0) number of subjects (%)
Headache [3, 10]: 4 (20.0) number of subjects (%)
Injection site erythema [3, 10]: 3 (15.0) number of subjects (%)
Malaise [3, 10]: 0 (0.0) number of subjects (%)
Nasopharyngitis [3, 10]: 1 (5.0) number of subjects (%)
Nausea [3, 10]: 10 (50.0) number of subjects (%)
Pruritus [3, 10]: 0 (0.0) number of subjects (%)
Rash [3, 10]: 0 (0.0) number of subjects (%)
Somnolence [3, 10]: 0 (0.0) number of subjects (%)
Vomiting [3, 10]: 5 (25.0) number of subjects (%)
Abdominal pain [3, 11]: 0 (0.0) number of subjects (%)
Adverse events, Total [3, 11]: 16 (80.0) number of subjects (%)
Alanine aminotransferase increased [3, 11]: 0 (0.0) number of subjects (%)
Arthralgia [3, 11]: 0 (0.0) number of subjects (%)
Aspartate aminotransferase increased [3, 11]: 0 (0.0) number of subjects (%)
Blood pressure decreased [3, 11]: 0 (0.0) number of subjects (%)
Chest discomfort [3, 11]: 0 (0.0) number of subjects (%)
Constipation [3, 11]: 0 (0.0) number of subjects (%)
Dizziness [3, 11]: 0 (0.0) number of subjects (%)
Dyspepsia [3, 11]: 0 (0.0) number of subjects (%)
Feeling abnormal [3, 11]: 0 (0.0) number of subjects (%)
Fractured coccyx [3, 11]: 0 (0.0) number of subjects (%)
Gamma-glutamyltransferase increased [3, 11]: 0 (0.0) number of subjects (%)
Headache [3, 11]: 6 (30.0) number of subjects (%)
Injection site erythema [3, 11]: 13 (65.0) number of subjects (%)
Malaise [3, 11]: 0 (0.0) number of subjects (%)
Nasopharyngitis [3, 11]: 0 (0.0) number of subjects (%)
Nausea [3, 11]: 10 (50.0) number of subjects (%)
Pruritus [3, 11]: 1 (5.0) number of subjects (%)
Rash [3, 11]: 1 (5.0) number of subjects (%)
Somnolence [3, 11]: 0 (0.0) number of subjects (%)
Vomiting [3, 11]: 6 (30.0) number of subjects (%)
adverse events, subjects affected ([4]; 271 of 290 subjects): 93.4%
Malaise ([4]; n = 21 of 290): 7.2%
abdominal discomfort ([4]; n = 22 of 290): 7.6%
Vomiting ([4]; n = 33 of 290): 11.4%
Headache ([4]; n = 39 of 290): 13.4%
Nausea ([4]; n = 59 of 290): 20.3%
adverse events, subjects affected ([5]; 181 of 189 subjects): 95.8%
abdominal discomfort ([5]; n = 25 of 189): 13.2%
Malaise ([5]; n = 33 of 189): 17.5%
Headache ([5]; n = 37 of 189): 19.6%
Vomiting ([5]; n = 42 of 189): 22.2%
Nausea ([5]; n = 69 of 189): 36.5%
Incidence of adverse events ([6]; once-weekly 14.1-μg dosing group, 14 of 73 subjects): 19.2%
frequency of nausea ([6]; once-weekly 14.1-μg group, 4 of 73 patients): 5.5%
Incidence of adverse events ([6]; once-weekly 28.2-μg dosing group, 14 of 75): 18.7%
frequency of nausea ([6]; once-weekly 28.2-μg group, 7 of 75): 9.3%
Incidence of adverse events ([6]; once-weekly 56.5-μg dosing group, 30 of 72): 41.7%
frequency of nausea ([6]; once-weekly 56.5-μg group, 15 of 72): 20.8%
elimination half-life [7]: significantly prolonged
